KCNQ1 inh: human KCNQ1 channel inhibition; P51787; CHO-K1 KCNQ1, FluxOR thallium flux fluorescence; active compounds read high; B-score at 10 µM; actives 1.3% (n = 310,000); AID 2642;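 active = compounds whose thallium flux B-score, printed positive for inhibition, exceeds three library SD while starting fluorescence stays within three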;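 note: channel opened by potassium depolarization with thallium stimulus after 20 min compound exposure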
KCNK9 inh-1: inhibitors of human KCNK9 two-pore domain potassium channel; Q9NPC2; HEK293 KCNK9, FluxOR thallium flux fluorescence; active compounds read low; B-score at 10 µM; actives 1.2% (n = 310,000); AID 488922;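 active = ratio B-score over 3 SD below the library mean, with starting fluorescence within 5 SD of its mean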;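 note: negative B-score means less thallium flux so channel inhibition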
KCNQ1 pot: potentiates or activates the human KCNQ1 potassium channel. P51787. CHO-K1 KCNQ1, thallium flux FluxOR fluorescence; active compounds read high. B-score at 10 µM. actives 0.35% (n = 310,000);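 active = fluorescence ratio B-score, a plate-corrected score, at least three library SD, with initial intensity B-score within 5 SD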
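Medium – assay buffer, equal DMSO in all wells · Material – CHO-K1 cell line with stable KCNQ1 potassium channel expression · Signal – kinetic FluxOR thallium fluorescence, 10-s 1-Hz baseline, 110-s post-stimulus read · Compound – single concentration per compound, DMSO matched to controls · Schedule – 37 °C overnight plating, 90-min dark dye load, 20-min compound pretreatment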
hERG rescue: shields human hERG channel from block by proarrhythmic agents; CHO-hERG, FluxOR thallium flux, dofetilide IC70 present; activation (rescue from dofetilide block), less the hit threshold, % at 10 µM; actives 0.51% (n = 310,000); Q12809;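 active = activation above the mean of controls blocked by dofetilide plus 5 SD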;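 note: thallium influx through hERG after potassium depolarization seen as dye fluorescence rise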
Kir21 inh: blocks the mouse Kir2.1 inward-rectifier potassium channel. HEK293-Kir2.1, FluxOR thallium flux fluorescence; active compounds read low. B-score at 10 µM. actives 0.85% (n = 310,000). AID 1672;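 active = fluorescence ratio B-score at or below minus 3 SD of library scores, with starting-brightness B-score within 2 SD, cut at about -4.2 in these data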;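 note: channel flux triggered by added potassium and thallium sulfate stimulus; B-score of peak minus minimum fluorescence over baseline after thallium stimulus; more negative B-score means stronger Kir2.1 block with less thallium influx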
Target sequence (P35561 whole entry, looked up): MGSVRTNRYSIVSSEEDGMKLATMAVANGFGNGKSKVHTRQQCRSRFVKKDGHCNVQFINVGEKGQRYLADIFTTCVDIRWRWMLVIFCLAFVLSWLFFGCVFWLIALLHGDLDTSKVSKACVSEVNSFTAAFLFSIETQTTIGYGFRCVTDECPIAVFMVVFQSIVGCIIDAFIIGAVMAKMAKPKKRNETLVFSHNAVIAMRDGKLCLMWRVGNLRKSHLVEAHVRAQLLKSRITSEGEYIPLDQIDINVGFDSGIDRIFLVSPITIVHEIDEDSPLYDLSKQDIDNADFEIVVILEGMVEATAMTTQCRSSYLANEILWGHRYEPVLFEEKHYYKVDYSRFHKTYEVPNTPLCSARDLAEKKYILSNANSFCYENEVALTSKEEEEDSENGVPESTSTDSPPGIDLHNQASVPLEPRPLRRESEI
KCNK3 block: human KCNK3 channel inhibition, primary screen | B-score at 10 µM | O14649 | CHO-KCNK3 thallium flux, FluxOR fluorescence; active compounds read low | actives 0.84% (n = 340,000) | AID 602410;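 active = B-score under library mean minus 4 SD, starting fluorescence ratio at most library mean plus 5 SD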;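 note: more negative B-score means stronger inhibition of thallium flux through KCNK3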
hERG inh: counter-screen for Kir2.1 inhibitors: effect on human hERG; shares compounds with Kir21 inh; hERG-expressing cells, thallium flux; inhibition, % at 10 µM; actives 20% (n = 320); AID 2236;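 note: host cells are CHO cells stably expressing hERG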
KCNK9 inh-2: human KCNK9 off-target activity of Kir2.1 blockers | shares compounds with Kir21 inh | KCNK9-expressing cells, ion flux inhibition | inhibition, % at 10 µM | actives 5% (n = 320)
Kir21 ephys inh: blocks mouse Kir2.1 current in automated electrophysiology. inhibition, % at 25 µM. shares compounds with Kir21 inh. Kir2.1 cells, automated patch-clamp current inhibition. actives 71% (n = 320)
An asterisk follows results filed as active. Most compounds without a hit are left out; they make up all but 3.7% or so of the library. Unless noted, the rule behind the calls is not given here.

`Fc1ccc(N2CCN(Cc3c[nH]c4ccccc34)CC2)cc1` gave KCNQ1 inh inactive, KCNK9 inh-1 inactive, KCNQ1 pot inactive, hERG rescue -11, Kir21 inh -7.9*, hERG inh 56%*, KCNK9 inh-2 inactive and Kir21 ephys inh 40%*.
Screening O=C(c1cc(COc2ccc3c(c2)CCCC3)on1)N1CCCC1 returned KCNQ1 inh inactive, KCNK9 inh-1 inactive, KCNQ1 pot inactive, hERG rescue -6, Kir21 inh 4.1, KCNK3 block inactive, hERG inh inactive, KCNK9 inh-2 inactive and Kir21 ephys inh inactive.
`Cc1ccc(O)c(C(CC(=O)NCc2ccco2)c2ccccc2)c1` (stereo not drawn) gave KCNQ1 inh inactive, KCNK9 inh-1 inactive, KCNQ1 pot inactive, hERG rescue -3, Kir21 inh -2.6 and KCNK3 block inactive.
Screening CCCCN(Cc1ccco1)S(=O)(=O)c1csc(C(N)=O)c1 returned KCNQ1 inh inactive, KCNK9 inh-1 inactive, KCNQ1 pot inactive, hERG rescue -9, Kir21 inh -7.2*, KCNK3 block inactive, hERG inh inactive, KCNK9 inh-2 inactive and Kir21 ephys inh 46%*.
`N/C(=N\OC(=O)Cc1ccccc1)c1cccnc1` gave KCNQ1 inh inactive, KCNK9 inh-1 inactive, KCNQ1 pot inactive, hERG rescue -12, Kir21 inh 0.02 and KCNK3 block inactive.
For CCOc1ccc(C(C)=O)cc1CSc1nnnn1-c1ccc(O)cc1 the results were KCNQ1 inh inactive, KCNK9 inh-1 inactive, KCNQ1 pot inactive, hERG rescue -12, Kir21 inh -8.4*, KCNK3 block inactive, hERG inh inactive, KCNK9 inh-2 inactive and Kir21 ephys inh 24%*.
COc1ccccc1OCC(O)Cn1c(=N)n(CCN2CCCCC2)c2ccccc21 (stereo not drawn) was read as KCNQ1 inh inactive, KCNK9 inh-1 inactive, KCNQ1 pot inactive, hERG rescue -17, Kir21 inh -0.09 and KCNK3 block inactive.
CCOc1nc(C)cc(C)c1S(=O)(=O)c1cccc(Cl)c1 was read as KCNQ1 inh inactive, KCNK9 inh-1 inactive, KCNQ1 pot inactive, hERG rescue -3, Kir21 inh -8.2*, KCNK3 block inactive, hERG inh inactive, KCNK9 inh-2 inactive and Kir21 ephys inh 36%*.
`Cc1ccc(NC(=O)c2cc3ccccc3oc2=N)cc1` gave KCNQ1 inh inactive, KCNK9 inh-1 inactive, KCNQ1 pot inactive, hERG rescue -5, Kir21 inh 0.66 and KCNK3 block inactive.
Screening CCn1c(CNc2ccc(Cl)cc2)nnc1SCc1ccccc1 returned KCNQ1 inh inactive, KCNK9 inh-1 inactive, KCNQ1 pot inactive, hERG rescue -6, Kir21 inh -6.2*, KCNK3 block inactive, hERG inh inactive, KCNK9 inh-2 inactive and Kir21 ephys inh inactive.
For CCCOc1ccc(-c2nnn(CC(=O)Nc3cccc(C(=O)OC)c3)n2)cc1 the results were KCNQ1 inh inactive, KCNK9 inh-1 inactive, KCNQ1 pot inactive, hERG rescue -3, Kir21 inh -1.6 and KCNK3 block inactive.
Screening O=S(=O)(NCCSCc1c(Cl)cccc1Cl)c1ccc2c(c1)OCCO2 returned KCNQ1 inh inactive, KCNK9 inh-1 inactive, KCNQ1 pot inactive, hERG rescue -14, Kir21 inh -1.6 and KCNK3 block inactive.
O=S(=O)(c1ccc(Cl)cc1)N1CCSC1c1ccco1 (stereo not drawn) was read as KCNQ1 inh inactive, KCNK9 inh-1 inactive, KCNQ1 pot inactive, hERG rescue -9, Kir21 inh -6.5*, KCNK3 block inactive, hERG inh inactive, KCNK9 inh-2 inactive and Kir21 ephys inh 21%*.
Cc1cc(-c2cc(C(=O)NCc3ccccc3)on2)nc(NC2CCCC2)n1 was read as KCNQ1 inh inactive, KCNK9 inh-1 inactive, KCNQ1 pot inactive, hERG rescue -5, Kir21 inh -1.3 and KCNK3 block inactive.
For CCCN(CCC)C(=O)CC(c1ccccc1)C1CCOC(C)(C)C1 (stereo not drawn) the results were KCNQ1 inh inactive, KCNK9 inh-1 inactive, KCNQ1 pot inactive, hERG rescue -18, Kir21 inh -0.59 and KCNK3 block inactive.
For CC(C)CCn1c2ccccc2c2cc(CC(N)=O)ccc21 the results were KCNQ1 inh inactive, KCNK9 inh-1 inactive, KCNQ1 pot inactive, hERG rescue -6, Kir21 inh 4, KCNK3 block inactive, hERG inh inactive, KCNK9 inh-2 inactive and Kir21 ephys inh inactive.
`Cc1cc(C)nc(SCCCNCc2ccc(Br)cc2)n1` gave KCNQ1 inh inactive, KCNK9 inh-1 inactive, KCNQ1 pot inactive, hERG rescue -13, Kir21 inh -7.1*, KCNK3 block inactive, hERG inh inactive, KCNK9 inh-2 inactive and Kir21 ephys inh 44%*.
Screening CCOc1cccc(CNCc2cccnc2)c1OCc1ccccc1 returned KCNQ1 inh inactive, KCNK9 inh-1 inactive, KCNQ1 pot inactive, hERG rescue -1, Kir21 inh -7.5*, KCNK3 block inactive, hERG inh inactive, KCNK9 inh-2 inactive and Kir21 ephys inh 40%*.
For COc1cccc(CNc2ccc3[nH]c(=O)[nH]c3c2)c1OCc1ccccc1F the results were KCNQ1 inh inactive, KCNK9 inh-1 inactive, KCNQ1 pot inactive, hERG rescue -15, Kir21 inh -7.4*, KCNK3 block inactive, hERG inh inactive, KCNK9 inh-2 inactive and Kir21 ephys inh 2.2%*.
Screening OC(CNCc1ccco1)Cn1c2ccccc2c2ccccc21 (stereo not drawn) returned KCNQ1 inh inactive, KCNK9 inh-1 inactive, KCNQ1 pot inactive, hERG rescue -12, Kir21 inh -11*, KCNK3 block inactive, hERG inh 61%*, KCNK9 inh-2 inactive and Kir21 ephys inh 25%*.
O=C(CC(CC(=O)c1ccccc1)C(=O)O)c1ccccc1 was read as KCNQ1 inh inactive, KCNK9 inh-1 inactive, KCNQ1 pot inactive, hERG rescue -15, Kir21 inh 0.09 and KCNK3 block inactive.
C(=N\N1CCN(Cc2ccccc2)CC1)/c1ccccc1 was read as KCNQ1 inh inactive, KCNK9 inh-1 inactive, KCNQ1 pot inactive, hERG rescue -6, Kir21 inh 0.14 and KCNK3 block inactive.

Screens (PubChem BioAssay)
